Data reported in ChEMBL document CHEMBL5034002, “Benzoheterocyclic Oxime Carbamates Active against Mycobacterium tuberculosis: Synthesis, Structure-Activity Relationship, Metabolism, and Biology Triaging” (J Med Chem, 2021).
In brackets after ≈: the same amount, converted by molar mass. Activity calls are given as the source filed them. The rule behind the calls is not given here.

How the values were obtained:
[1] = test system: Mycobacterium tuberculosis; experiment: Antitubercular activity against Mycobacterium tuberculosis H37RvMA incubated for 14 days in GAST/FE medium by Alamar blue assay; assay type: functional; details: 336 h, time 14 day
In short: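 Mtb H37RvMa grown in GAST/Fe medium, 14 day incubation with compound, growth read by Alamar Blue.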

[2] = test system: CHO; experiment: Cytotoxicity against CHO cells; assay type: cell-based; details: Cricetulus griseus
In short: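 Cytotoxicity measured on Chinese hamster ovary (CHO) cells.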

[3] = test system: Mycobacterium tuberculosis; experiment: Drug degradation in Mycobacterium tuberculosis H37RvMA at 0.1 uM incubated over 96 hrs by LC-MS/MS analysis; assay type: functional, organism-based
In short: (§1)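 Compound at 0.1 μM in 7H9/OADC medium was added to log-phase Mtb H37RvMa culture and sampled over 96 h, earliest at 3 h. Controls were heat-killed culture and sterile medium. Analysis by LC-MS/MS as analyte/internal standard peak area ratio, expressed as % of mean time-zero ratio. One-way ANOVA with Dunnett's test against medium control at each time point.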

[4] = test system: Mycobacterium tuberculosis; experiment: Antitubercular activity against Mycobacterium tuberculosis H37RvMA infected in THP-1 cells assessed as intracellular bacterial growth at 10 uM measured over 6 days; assay type: functional, organism-based; details: time 6.0 day
In short: (§2)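 THP-1 macrophages infected in vitro with Mtb H37RvMa, then treated with compound over 6 days (10 μM, or increasing concentrations up to 80 μM). Intracellular bacterial growth was compared with untreated control at day 6 post treatment by one-way ANOVA with Dunnett's test.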

[5] = Kinetic solubility of the compound in pH 6.5; assay type: physicochemical; details: buffer, read-out: Kinetic_solubility
[6] = test system: Mycobacterium tuberculosis; experiment: Antitubercular activity against Mycobacterium tuberculosis H37RvMA incubated for 14 days in 7H9/OHADC medium by Alamar blue assay; assay type: functional; details: 336 h, time 14 day
[7] = test system: Enterobacter cloacae; experiment: Antibacterial activity against Enterobacter cloacae; assay type: functional
[8] = test system: Escherichia coli; experiment: Antibacterial activity against Escherichia coli ATCC 25922; assay type: functional
[9] = test system: Klebsiella pneumoniae; experiment: Antibacterial activity against Klebsiella pneumoniae BAA-1705; assay type: functional; details: ATCC BAA-1705
[10] = test system: Acinetobacter baumannii; experiment: Antibacterial activity against Acinetobacter baumannii ATCC 19606; assay type: functional
[11] = test system: Pseudomonas aeruginosa; experiment: Antibacterial activity against Pseudomonas aeruginosa ATCC 27853; assay type: functional
[12] = test system: Staphylococcus aureus; experiment: Antibacterial activity against Staphylococcus aureus ATCC 25923; assay type: functional
[13] = Stability in human liver microsomes assessed as compound remaining after 30 mins; assay type: ADME, Microsome; details: read-out: Stability
[14] = Stability in rat liver microsomes assessed as compound remaining after 30 mins; assay type: ADME, Microsome; details: read-out: Stability
[15] = Stability in mouse liver microsomes assessed as compound remaining after 30 mins; assay type: ADME, Microsome; details: read-out: Stability
[16] = Stability in human liver S9 fraction assessed as compound remaining after 40 mins; assay type: ADME, subcellular; details: read-out: Stability
[17] = molecular target: Voltage-gated inwardly rectifying potassium channel KCNH2 (Homo sapiens, UniProt Q12809); experiment: Inhibition of human ERG by Ionworks electrophysiology assay
Voltage-gated inwardly rectifying potassium channel KCNH2, sequence (Q12809 whole entry): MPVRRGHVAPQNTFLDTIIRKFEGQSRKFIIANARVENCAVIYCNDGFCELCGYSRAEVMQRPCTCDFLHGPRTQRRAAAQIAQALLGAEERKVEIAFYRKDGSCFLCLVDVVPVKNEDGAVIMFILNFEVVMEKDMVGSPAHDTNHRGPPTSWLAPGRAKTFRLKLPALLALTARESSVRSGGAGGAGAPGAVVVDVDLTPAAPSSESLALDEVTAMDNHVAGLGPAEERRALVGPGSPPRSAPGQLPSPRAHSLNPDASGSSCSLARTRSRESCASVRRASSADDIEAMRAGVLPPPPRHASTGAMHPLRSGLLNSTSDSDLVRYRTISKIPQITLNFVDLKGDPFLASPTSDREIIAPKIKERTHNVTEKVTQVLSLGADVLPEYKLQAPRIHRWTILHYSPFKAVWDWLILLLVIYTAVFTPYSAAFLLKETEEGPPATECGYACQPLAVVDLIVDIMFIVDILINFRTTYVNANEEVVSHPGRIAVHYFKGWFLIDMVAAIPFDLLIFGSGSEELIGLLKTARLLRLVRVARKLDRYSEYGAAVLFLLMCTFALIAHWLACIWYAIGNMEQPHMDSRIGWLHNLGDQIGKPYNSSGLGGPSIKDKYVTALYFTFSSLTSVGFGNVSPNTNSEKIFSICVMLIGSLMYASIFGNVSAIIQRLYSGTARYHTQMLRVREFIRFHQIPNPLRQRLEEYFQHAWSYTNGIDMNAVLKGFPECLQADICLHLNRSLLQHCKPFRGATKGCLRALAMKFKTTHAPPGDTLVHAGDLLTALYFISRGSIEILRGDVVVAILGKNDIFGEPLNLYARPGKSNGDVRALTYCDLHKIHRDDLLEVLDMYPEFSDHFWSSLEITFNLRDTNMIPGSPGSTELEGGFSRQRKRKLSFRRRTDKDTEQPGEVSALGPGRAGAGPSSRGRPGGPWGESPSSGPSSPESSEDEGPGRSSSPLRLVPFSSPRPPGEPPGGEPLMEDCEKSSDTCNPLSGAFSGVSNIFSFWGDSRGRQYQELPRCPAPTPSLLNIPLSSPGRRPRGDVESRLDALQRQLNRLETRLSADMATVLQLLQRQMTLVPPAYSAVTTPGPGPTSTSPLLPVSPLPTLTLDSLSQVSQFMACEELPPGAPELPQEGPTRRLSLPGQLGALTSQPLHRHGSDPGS
In short: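 hERG inhibition measured by electrophysiology on IonWorks HT.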

[18] = test system: Mycobacterium tuberculosis; experiment: Drug degradation in Mycobacterium tuberculosis H37RvMA assessed as compound hydrolysis at 0.1 uM incubated over 96 hrs by LC-MS/MS analysis; assay type: functional, organism-based; in short: as §1
[19] = test system: Mycobacterium tuberculosis; experiment: Antitubercular activity against Mycobacterium tuberculosis H37RvMA infected in THP-1 cells assessed as intracellular bacterial growth at 80 uM measured over 6 days; assay type: functional, organism-based; details: time 6.0 day; in short: as §2
[20] = test system: Mycobacterium tuberculosis; experiment: Antitubercular activity against Mycobacterium tuberculosis H37RvMA infected in THP-1 cells assessed as intracellular bacterial growth measured over 6 days; assay type: functional, organism-based; details: dose 10-80 µM, time 6.0 day; in short: as §2

SMILES	MIC [1] [µM]	IC50 [2] [µM]	other results
CN(C)C(=O)O/N=C(\C#N)c1nc2ccc(C(F)(F)F)cc2o1	< 0.24	46.3	
O/N=C(/c1nc2ccccc2s1)C1CCCC1	> 125	83.5	
O/N=C(\c1ccc2ncsc2c1)c1nc2ccccc2s1	> 125	> 50	
N#C/C(=N\OCc1ccccn1)c1nc2ccccc2s1	> 160		
O/N=C(\c1cnco1)c1nc2ccccc2s1	50 (≈ 12.3 µg/mL)	> 100	
Cc1nnc(/C(=N\O)c2nc3ccccc3s2)s1	2.5 (≈ 0.691 µg/mL)	38	
CN(C)C(=O)O/N=C(\C#N)c1nc2ccccc2o1	0.3 (≈ 0.0775 µg/mL)	> 100	Drug degradation [3]: Unstable; Activity [4]: inactive; solubility kinetic [5]: 18 µM (≈ 4.65 µg/mL); MIC [6]: 0.6 µM (≈ 0.155 µg/mL); MIC [7]: > 125 µM; MIC [8]: > 125 µM; MIC [9]: > 125 µM; MIC [10]: > 125 µM; MIC [11]: > 125 µM; MIC [12]: > 125 µM; remaining at 0.5 h [13]: > 99%; remaining at 0.5 h [14]: 98%; remaining at 0.5 h [15]: > 99%; remaining at 40 min [16]: 60%; IC50 [17]: > 33 µM
CC(=O)Nc1ccc2nc(/C(C#N)=N/OC(=O)N(C)C)oc2c1	5.2 (≈ 1.64 µg/mL)	> 100	
CN(C)C(=O)O/N=C(\C#N)c1nc2ccccc2[nH]1	9.4 (≈ 2.42 µg/mL)		solubility kinetic [5]: 29 µM (≈ 7.46 µg/mL)
CN(C)C(=O)CO/N=C(\C#N)c1nc2ccccc2s1	> 160		
N#C/C(=N\OCc1ccccc1)c1nc2ccccc2s1	20 (≈ 5.87 µg/mL)		
Cc1nc(/C(=N\O)c2nc3ccccc3s2)no1	> 160		
N#C/C(=N\OCc1ccncc1)c1nc2ccccc2s1	20 (≈ 5.89 µg/mL)		
OC(O)(c1nc2ccccc2s1)C(F)(F)F	> 50		solubility kinetic [5]: 184 µM (≈ 45.9 µg/mL)
CO/N=C(\C#N)c1nc2ccccc2s1	160 (≈ 34.8 µg/mL)		
N#C/C(=N\[O-])c1ccccc1.[Na+]	> 50		solubility kinetic [5]: 56 µM
Cc1cnc(/C(=N\O)c2nc3ccccc3s2)s1	3.13 (≈ 0.862 µg/mL)	29	
O/N=C(\c1cnccn1)c1nc2ccccc2s1	3.6 (≈ 0.923 µg/mL)	11.7	
CN(C)C(=O)O/N=C(\C#N)c1nc2ccccc2s1	< 0.16	> 100	
CS(=O)(=O)O/N=C(\C#N)c1nc2ccccc2s1	0.5 (≈ 0.141 µg/mL)		
CN(C)S(=O)(=O)O/N=C(\C#N)c1nc2ccccc2s1	0.3 (≈ 0.0931 µg/mL)	91.3	
Cc1cccc2oc(/C(C#N)=N/OC(=O)N(C)C)nc12	< 0.24	> 100	
CN(C)C(=O)O/N=C(\C#N)c1nc2ccc([N+](=O)[O-])cc2o1	< 0.24	46.8	
CN(C)C(=O)O/N=C(\C#N)c1nc2cc(F)ccc2o1	< 0.24		
CN(C)C(=O)O/N=C(\C#N)c1nc2ccc(Br)cc2o1	< 0.24	> 100	
Nc1nonc1-c1nc2ccccc2s1	> 50		solubility kinetic [5]: 5 µM (≈ 1.09 µg/mL)
CN(C)C(=O)O/N=C(\C#N)c1nc2cc(Br)ccc2o1	< 0.24		
N#C/C(=N\OCc1cccnc1)c1nc2ccccc2s1	> 160		

SMILES	MIC [1] [µM]	IC50 [2] [µM]	other results
CO[C@H]1/C=C/O[C@@]2(C)Oc3c(C)c(O)c4c(O)c(c(/C=N/N5CCN(C)CC5)c(O)c4c3C2=O)NC(=O)/C(C)=C\C=C\[C@H](C)[C@H](O)[C@@H](C)[C@@H](O)[C@@H](C)[C@H](OC(C)=O)[C@@H]1C [RIFAMPIN]	0.009 (≈ 0.00741 µg/mL)		
Cc1ccc2oc(/C(C#N)=N/OC(=O)N(C)C)nc2c1	< 0.24	> 100	
CN(C)C(=O)O/N=C(\C#N)c1nc2ccc(F)cc2o1	< 0.24	> 100	
CN(C)C(=O)O/N=C(\C#N)c1ccccn1	9.4 (≈ 2.05 µg/mL)		solubility kinetic [5]: 175 µM (≈ 38.2 µg/mL)
Cc1ccc2nc(/C(C#N)=N/O)oc2c1	> 160	> 100	Drug degradation [3]: Unstable; Activity [4]: inactive
N#C/C(=N\O)c1nc2ccccc2o1	> 160		Activity [4]: inactive
O/N=C(/c1nc2ccccc2s1)C1CCCCC1	> 125	51.6	
CN(C)C(=O)O/N=C(\C#N)c1nc2ccc(Cl)cc2o1	< 0.24	> 100	Drug degradation [18]: Unstable; Activity [4]: inactive; Activity [19]: Active; Activity [20]: Dose-Dependent Effect
Cc1ccc2nc(/C(C#N)=N/OS(=O)(=O)N(C)C)oc2c1	5 (≈ 1.54 µg/mL)		
CN(C)C(=O)O/N=C(\C#N)c1nc2cc(Cl)ccc2o1	< 0.24	> 100	
O/N=C(/c1nc2ccccc2s1)C(F)(F)F	37 (≈ 9.11 µg/mL)		
CCCO/N=C(\C#N)c1nc2ccccc2s1	> 160		
N#C/C(=N\O)c1nc2ccccc2s1	> 160	> 100	
NNC(=O)c1ccncc1 [ISONIAZID]	0.14 (≈ 0.0192 µg/mL)		
CCOC(=O)CO/N=C(\C#N)c1nc2ccccc2s1	> 160		
O/N=C(\c1ccccc1)c1nc2ccccc2s1	> 50	> 100	
ON=C(c1nc2ccccc2s1)c1nc2ccccc2s1	0.8 (≈ 0.249 µg/mL)	> 100	
Cc1ccc2nc(/C(C#N)=N/OC(=O)N(C)C)oc2c1	< 0.16	> 100	Activity [4]: inactive
N#C/C(=N\O)c1ccccn1	> 50		solubility kinetic [5]: 202 µM (≈ 29.7 µg/mL)
CON=C(c1nc2ccccc2s1)c1nc2ccccc2s1	> 125	> 50	
C/C(=N\O)c1nc2ccccc2s1	> 125	> 100	
[O-][n+]1onc(-c2nc3ccccc3s2)c1-c1nc2ccccc2s1	> 50		solubility kinetic [5]: < 5 µM
O/N=C(\c1nnc(C(F)(F)F)s1)c1nc2ccccc2s1	0.78 (≈ 0.258 µg/mL)	15.6	solubility kinetic [5]: 67 µM (≈ 22.1 µg/mL); MIC [6]: 1.2 µM (≈ 0.396 µg/mL); MIC [7]: > 125 µM; MIC [8]: > 125 µM; MIC [9]: > 125 µM; MIC [10]: > 125 µM; MIC [11]: > 125 µM; MIC [12]: > 125 µM; remaining at 0.5 h [13]: > 99%; remaining at 0.5 h [14]: 86%; remaining at 0.5 h [15]: 71%
CN(C)C(=O)O/N=C(\C#N)c1ccccc1	9.4 (≈ 2.04 µg/mL)		
O/N=C/c1nc2ccccc2s1	> 160		
COC(=O)c1ccc2nc(/C(C#N)=N/OC(=O)N(C)C)oc2c1	< 0.24	7.05	
Cc1nnc(/C(=N\O)c2nc3ccccc3s2)o1	160 (≈ 41.6 µg/mL)		
